Results published in ChEMBL document CHEMBL1154465, “Structure-activity relationships in the acronycine and benzo[b]acronycine series: role of the pyran ring” (Eur J Med Chem, 2008).

Assays:
L1210 = test: Cytotoxicity against mouse L1210 cells after 48 hrs by microculture tetrazolium assay; assay type: functional, cell-based; conditions: L1210, 48 h
Method in brief: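 L1210 cells maintained in RPMI 1640 plus 10% fetal calf serum, 2 mM L-glutamine, penicillin, streptomycin and 10 mM HEPES (pH 7.4). Drug exposure at nine serial dilutions in triplicate for four doubling times (48 h). Microculture tetrazolium read-out; results given as IC50.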

[1] = Cytotoxicity against human KB3-1 cells after 96 hrs by microculture tetrazolium assay; assay type: functional, cell-based; conditions: KB 3-1, 96 h
Method in brief: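 KB-3-1 cells grown in DMEM with 10% fetal calf serum, 2 mM L-glutamine, penicillin, streptomycin and 10 mM HEPES (pH 7.4). Exposed to graded drug concentrations (nine serial dilutions, triplicate) for four doubling times (96 h). Viability read by microculture tetrazolium assay; IC50 reported.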

Compound | IC50 (L1210) | IC50 [1]
COc1ccc2c(=O)c3ccccc3n(C)c2c1COC(C)=O | 24 µM | –
COc1cc(OC(C)(C)CO)c(CO)c2c1c(=O)c1cc3ccccc3cc1n2C | 1.3 µM | 26.2 µM
COc1cc(OC)c2c(=O)c3ccccc3n(C)c2c1CO | 23.9 µM | 34.1 µM
COc1cc(OC(C)(C)COC(C)=O)c(COC(C)=O)c2c1c(=O)c1cc3ccccc3cc1n2C | 3 µM | 4.9 µM
COCc1c(OC)cc(OC)c2c(=O)c3ccccc3n(C)c12 | 51.7 µM | 36.2 µM
COc1cc(OC)c2c(=O)c3ccccc3n(C)c2c1COC(C)=O | 39.9 µM | 17.7 µM
COc1ccc2c(=O)c3ccccc3n(C)c2c1CO | 13.9 µM | –
COc1ccc2c(=O)c3cc4ccccc4cc3n(C)c2c1CO | 34.6 µM | 22.5 µM
COc1ccc2c(=O)c3cc4ccccc4cc3n(C)c2c1COC(C)=O | 18.5 µM | 7.9 µM
COc1cc2c(c3c1c(=O)c1cc4ccccc4cc1n3C)[C@@H](OC(C)=O)[C@@H](OC(C)=O)C(C)(C)O2 (relative stereo) | – | 0.095 µM
